Legend:
Format in all cases: functional, organism-based
[1] = tested on: Escherichia coli; experiment: Antibacterial activity against Escherichia coli (ATCC 25922) at concentration 0.5 uM/ml in dimethylformamide, + = resistant
Summary of the method: (§1)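 Broth microdilution MIC per NCCLS standard protocol. Compounds dissolved in DMF and doubling-diluted in Mueller Hinton broth across 0.5–128 µg/ml; ampicillin run alongside. Inoculum adjusted to McFarland 0.5 and diluted to approx. 5×10^5 cfu/ml final per well. Plates held overnight at 37 °C. Growth scored per concentration: + resistant, − susceptible. Each plate carried broth+inoculum and broth-only control wells.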

[2] = tested on: Escherichia coli; experiment: Antibacterial activity against Escherichia coli (ATCC 25922) at concentration 1.0 uM/ml in dimethylformamide, + = resistant; summary of the method: as §1
[3] = tested on: Escherichia coli; experiment: Antibacterial activity against Escherichia coli (ATCC 25922) at concentration 2.0 uM/ml in dimethylformamide, + = resistant; summary of the method: as §1
[4] = tested on: Escherichia coli; experiment: Antibacterial activity against Escherichia coli (ATCC 25922) at concentration 4.0 uM/ml in dimethylformamide, + = resistant; summary of the method: as §1
[5] = tested on: Escherichia coli; experiment: Antibacterial activity against Escherichia coli (ATCC 25922) at concentration 8.0 uM/ml in dimethylformamide, + = resistant; summary of the method: as §1
[6] = tested on: Escherichia coli; experiment: Antibacterial activity against Escherichia coli (ATCC 25922) at concentration 16.0 uM/ml in dimethylformamide, + = resistant; summary of the method: as §1
[7] = tested on: Escherichia coli; experiment: Antibacterial activity against Escherichia coli (ATCC 25922) at concentration 32.0 uM/ml in dimethylformamide, + = resistant; summary of the method: as §1
[8] = tested on: Escherichia coli; experiment: Antibacterial activity against Escherichia coli (ATCC 25922) at concentration 64.0 uM/ml in dimethylformamide, + = resistant; summary of the method: as §1
[9] = tested on: Staphylococcus aureus; experiment: Antibacterial activity against Staphylococcus aureus (ATCC 25923) at concentration 0.5 uM/ml in dimethylformamide, + = resistant; summary of the method: as §1
[10] = tested on: Staphylococcus aureus; experiment: Antibacterial activity against Staphylococcus aureus (ATCC 25923) at concentration 1.0 uM/ml in dimethylformamide, + = resistant; summary of the method: as §1
[11] = tested on: Staphylococcus aureus; experiment: Antibacterial activity against Staphylococcus aureus (ATCC 25923) at concentration 2.0 uM/ml in dimethylformamide, + = resistant; summary of the method: as §1
[12] = tested on: Staphylococcus aureus; experiment: Antibacterial activity against Staphylococcus aureus (ATCC 25923) at concentration 4.0 uM/ml in dimethylformamide, + = resistant; summary of the method: as §1
[13] = tested on: Staphylococcus aureus; experiment: Antibacterial activity against Staphylococcus aureus (ATCC 25923) at concentration 8.0 uM/ml in dimethylformamide, + = resistant; summary of the method: as §1
[14] = tested on: Pseudomonas aeruginosa; experiment: Antibacterial activity against Pseudomonas aeruginosa (ATCC 27853) at concentration 0.5 uM/ml in dimethylformamide, + = resistant; summary of the method: as §1
[15] = tested on: Pseudomonas aeruginosa; experiment: Antibacterial activity against Pseudomonas aeruginosa (ATCC 27853) at concentration 1.0 uM/ml in dimethylformamide, + = resistant; summary of the method: as §1
[16] = tested on: Pseudomonas aeruginosa; experiment: Antibacterial activity against Pseudomonas aeruginosa (ATCC 27853) at concentration 2.0 uM/ml in dimethylformamide, + = resistant; summary of the method: as §1
[17] = tested on: Pseudomonas aeruginosa; experiment: Antibacterial activity against Pseudomonas aeruginosa (ATCC 27853) at concentration 4.0 uM/ml in dimethylformamide, + = resistant; summary of the method: as §1
[18] = tested on: Pseudomonas aeruginosa; experiment: Antibacterial activity against Pseudomonas aeruginosa (ATCC 27853) at concentration 8.0 uM/ml in dimethylformamide, + = resistant; summary of the method: as §1
[19] = tested on: Staphylococcus aureus; experiment: Antibacterial activity against Staphylococcus aureus (ATCC 25923) at concentration 16.0 uM/ml in dimethylformamide, + = resistant; summary of the method: as §1
[20] = tested on: Staphylococcus aureus; experiment: Antibacterial activity against Staphylococcus aureus (ATCC 25923) at concentration 32.0 uM/ml in dimethylformamide, + = resistant; summary of the method: as §1
[21] = tested on: Staphylococcus aureus; experiment: Antibacterial activity against Staphylococcus aureus (ATCC 25923) at concentration 64.0 uM/ml in dimethylformamide, + = resistant; summary of the method: as §1
[22] = tested on: Pseudomonas aeruginosa; experiment: Antibacterial activity against Pseudomonas aeruginosa (ATCC 27853) at concentration 16.0 uM/ml in dimethylformamide, + = resistant; summary of the method: as §1
[23] = tested on: Pseudomonas aeruginosa; experiment: Antibacterial activity against Pseudomonas aeruginosa (ATCC 27853) at concentration 32.0 uM/ml in dimethylformamide, + = resistant; summary of the method: as §1

Measured: MIC

N#CC1=C(N)Oc2ccc3ccccc3c2C1c1ccccc1 (centres undefined)
Resistant: all assays above

N#CC1=C(N)Oc2cc(O)ccc2C1n1ccc2ccccc21 (centres undefined)
Resistant: all assays above

N#CC1=C(N)Oc2cc(O)ccc2C1c1cc2ccccc2nc1Cl (centres undefined)
not listed: [8]
Resistant: all other assays above

CC1(C)S[C@@H]2[C@H](NC(=O)[C@H](N)c3ccccc3)C(=O)N2[C@H]1C(=O)O
Resistant: [1] | [2] | [3] | [9] | [10] | [11] | [12] | [14] | [15] | [16] | [17]

— ChEMBL document CHEMBL1141056, “Aqua mediated synthesis of substituted 2-amino-4H-chromenes and in vitro study as antibacterial agents” (Bioorg Med Chem Lett, 2005)
